Values without a mark were called inactive. Results filed as inconclusive are left out. Calls of active or inactive are those of the source.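 Rule for the calls, unless noted: active = viability increase at or above a cutoff of the median across tested compounds plus 3 SD (cut at about 8.5% in these data, passing the limit was not always enough); inconclusive = some gains above the cutoff, reason not given; inactive = the rest.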
Columns and labels:
[1] = S. cerevisiae growth inhibition in permissive medium (OD615), pilot counter-assay for S. cerevisiae lifespan shortening project, permissive growth control (AID 705;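 active = growth inhibition above 25% in both replicates, a cutoff set 3 SD above the mean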); conditions: OD615, 24 h, at 10 µM, active compounds read high
How it was run: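 Material: engineered DeaD yeast; compound dosing: one dose 10 µM, DMSO 0.25% final; measure: yeast growth inhibition indicated by reduced 24 h OD615; detection: OD615 turbidity read; incubation: cells pre-grown 4 h, then 24 h compound exposure, 30 °C humidified; medium: permissive synthetic complete medium with raffinose and galactose carbon sources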

[2] = S. cerevisiae growth inhibition in restrictive medium, OD615, pilot screen, restrictive growth control, yeast lifespan reduction project (AID 706;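 active = growth inhibition above a set limit, 3 SD over mean compound inhibition, in both replicates, cut at about 43% in these data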;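 note: modified DeaD lifespan yeast strain shifted to restrictive glucose medium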); conditions: OD615, 48 h, at 10 µM, active compounds read high
How it was run: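 material = engineered S. cerevisiae DeaD strain | medium = glucose-based CSMM-D restrictive medium | times = 4 h pre-incubation, 48 h exposure at 30 °C | technique = OD615 absorbance reading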

[3] = doxorubicin toxicity protection in MRP-1 cells – H69AR cells, CellTiter-Glo, duplicate, MRP-1 activator project, pilot screen (AID 807); conditions: H69AR viability with doxorubicin, CellTiter-Glo luminescence; at 10 µM; active compounds read high;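 note: compound pretreatment 18-22 h then 72 h combined with doxorubicin; 0% = doxorubicin alone and 100% = vehicle without doxorubicin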
[4] = viability of HCT116 without oncogenic beta-catenin – human colon tumor cells, pilot screen (AID 823;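 active = cell viability at or below a set limit in both duplicate runs, the limit being the all-compound median minus 4 SD, cut at about 23% in these data, passing the limit was not always enough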;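 note: 0% = wells killed by 20 µM Hyamine and 100% = untreated DMSO cell wells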); conditions: HCT116 beta-catenin knockout viability, CellTiter-Glo, 60 h; at 10 µM; active compounds read low
[5] = viability of PTEN-null HCT116 cells – cell-based, HCT116 clonal line, CellTiter-Glo, pilot screen (AID 824;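 active = viability at or below 27.92% in each of two runs, the all-compound median minus 4 SD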;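 note: 0% = 20 µM Hyamine control and 100% = vehicle cell control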); conditions: HCT116 PTEN-deleted viability, 60 h, at 10 µM, active compounds read low
[6] = RAM pathway blockade in budding yeast – dse1pr::URA3 reporter, 5-FOA selection, pilot screen (AID 869;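 active = inhibition over a set limit, the all-compound mean plus 3 SD, in both replicate runs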;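 note: 0% = DMSO wells with no growth and 100% = 10 µM 1-NA-PP1 with full growth; RAM network block rescues cells from 5-FOA so hits raise OD615 growth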); conditions: S. cerevisiae dse1pr::URA3 5-FOA growth, OD615, 2 d; at 10 µM; active compounds read high; strain carries analog-sensitive mutant Cbk1 kinase
[7] = RAM signaling pathway blockade in yeast – S. cerevisiae, Pdr1DBD-CYC8 efflux-inhibited sensitized strain, primary screen (AID 1298;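 active = RAM network inhibition above 8.4% in each of two replicates, 3 SD over the compound average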;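 note: 0% = DMSO untreated cells without growth and 100% = 10 µM 1-NA-PP1 full growth; higher means more yeast growth rescued from 5-FOA killing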); conditions: S. cerevisiae cbk1-as DSE1-URA3 strain, 5-FOA growth OD615, 2 d; at 50 µM; active compounds read high

SMILES: CCC(CC)C(=O)Nc1cc(=O)n(C)c(=O)n1C
- growth inhibition [1]: -3.07%
- growth inhibition [2]: 8.82%
- viability increase [3]: -0.82%
- viability [4]: 92.8%
- viability [5]: 87.4%
- inhibition [6]: 0.18%
- RAM network inhibition [7]: -2.19%

SMILES: Nc1cccc(-n2nncc2-c2ccc(Cl)cc2)c1
- growth inhibition [1]: -6.67%
- growth inhibition [2]: -5.47%
- viability increase [3]: -1.43%
- viability [4]: 99.3%
- viability [5]: 91.8%
- inhibition [6]: 1.98%
- RAM network inhibition [7]: 3.64%

SMILES: Cc1ccc(-c2nnc3n2N=C(c2ccccc2)CS3)cc1
- growth inhibition [1]: -5.77%
- growth inhibition [2]: 6.07%
- viability increase [3]: -0.74%
- viability [4]: 97.7%
- viability [5]: 96.9%
- inhibition [6]: 3.56%
- RAM network inhibition [7]: 2.25%

SMILES: CCN(Cc1ccccc1)C(=O)CSc1nc(C)cc(C)c1C#N
- growth inhibition [1]: -12.8%
- growth inhibition [2]: -2.79%
- viability increase [3]: 4.58%
- viability [4]: 104%
- viability [5]: 87.3%
- inhibition [6]: 2.48%
- RAM network inhibition [7]: 0.99%

SMILES: O=C(CSc1ncnc2c1oc1ccccc12)Nc1cccc(C(F)(F)F)c1
- growth inhibition [1]: -12.2%
- growth inhibition [2]: -15.6%
- viability increase [3]: 1.15%
- viability [4]: 86.3%
- viability [5]: 84%
- inhibition [6]: 3.52%
- RAM network inhibition [7]: 7.32%

SMILES: Cc1ccc(C(=O)Nc2ccc3c(c2)CCC3)o1
- growth inhibition [1]: -3.56%
- growth inhibition [2]: -9.54%
- viability increase [3]: -2.44%
- viability [4]: 77.5%
- viability [5]: 69.8%
- inhibition [6]: 0.895%
- RAM network inhibition [7]: -0.68%

SMILES: CCCc1cc(C(=O)Nc2cc(OC)c(Cl)cc2OC)no1
- growth inhibition [1]: -4.69%
- growth inhibition [2]: 4.3%
- viability increase [3]: -4.41%
- viability [4]: 89.5%
- viability [5]: 88.8%
- inhibition [6]: 0.45%
- RAM network inhibition [7]: 7.36%

SMILES: COc1ccccc1C(=O)NC(CCSC)C(=O)NCC(c1ccco1)N(C)C (configuration not stated)
- growth inhibition [1]: -10.1%
- growth inhibition [2]: -0.55%
- viability increase [3]: -2.48%
- viability [4]: 87.2%
- viability [5]: 89.5%
- inhibition [6]: 1.89%
- RAM network inhibition [7]: 1.92%

SMILES: Cc1cccn2c(=O)c3cc(C(=O)NCCN4CCOCC4)c(=N)n(CCc4ccccc4)c3nc12
- growth inhibition [1]: -0.895%
- growth inhibition [2]: -4.73%
- viability increase [3]: -5.8%
- viability [4]: 5.75% (active)
- viability [5]: 12.8% (active)
- inhibition [6]: 1.02%
- RAM network inhibition [7]: 2.73%

SMILES: CCCn1c(N2CCN(Cc3cccc(C)c3)CC2)nc2c1c(=O)[nH]c(=O)n2C
- growth inhibition [1]: 5.6%
- growth inhibition [2]: 2.15%
- viability increase [3]: -5.06%
- viability [4]: 89.3%
- viability [5]: 82.8%
- inhibition [6]: 1.34%
- RAM network inhibition [7]: 2.5%

SMILES: COc1ccc(C2N(c3cc(Cl)ccc3OC)C(=O)C3CCCN32)cc1 (configuration not stated)
- growth inhibition [1]: 2.4%
- growth inhibition [2]: -1.37%
- viability increase [3]: -1.89%
- viability [4]: 106%
- viability [5]: 96.9%
- inhibition [6]: 1.01%
- RAM network inhibition [7]: -0.42%

SMILES: CC1Cc2nc(SCC(=O)OCc3ccccc3)n(C)c(=O)c2S1 (configuration not stated)
- growth inhibition [1]: 5.29%
- growth inhibition [2]: 1.86%
- viability increase [3]: -3.06%
- viability [4]: 102%
- viability [5]: 93.8%
- inhibition [6]: 0.69%
- RAM network inhibition [7]: 6.68%

SMILES: O=C(Nc1ccccn1)c1cccc(S(=O)(=O)N2CCOCC2)c1
- growth inhibition [1]: 6.61%
- growth inhibition [2]: -0.23%
- viability increase [3]: -1.53%
- viability [4]: 102%
- viability [5]: 98.3%
- inhibition [6]: 1.09%
- RAM network inhibition [7]: 2.13%

SMILES: CCOC(=O)C1CCN(C(=O)CN(c2ccc(OC)cc2)S(=O)(=O)c2c(C)noc2C)CC1
- growth inhibition [1]: -7.19%
- growth inhibition [2]: -5.5%
- viability increase [3]: -2.59%
- viability [4]: 98.5%
- viability [5]: 96.7%
- inhibition [6]: 2.41%
- RAM network inhibition [7]: 3.41%

SMILES: CC(O)c1cccc(NC(=O)CCC(=O)O)c1 (configuration not stated)
- growth inhibition [1]: 0.85%
- growth inhibition [2]: -3.43%
- viability increase [3]: -2.35%
- viability [4]: 98.9%
- viability [5]: 95.4%
- inhibition [6]: 1.97%
- RAM network inhibition [7]: -1.13%

SMILES: Cc1ccc(S(=O)(=O)N(CC(O)CN2CCCCC2)c2ccccc2)cc1 (configuration not stated)
- growth inhibition [1]: 0.475%
- growth inhibition [2]: 0.56%
- viability increase [3]: -2.49%
- viability [4]: 71.6%
- viability [5]: 96.6%
- inhibition [6]: 2.97%
- RAM network inhibition [7]: 3.38%

From PubChem BioAssay
